35 compounds from ChEMBL document CHEMBL2412975 (Bioorg Med Chem, 2013) can be followed below.

The nature of series [1]: Apparent clearance in human liver microsomes. Format: ADME, Microsome. The note with it: read-out: CLH(app).
A short description of series [2]: Volume of distribution at steady state in rat at 1 mg/kg, iv. In kind it is ADME, organism-based. Set-up: dose 1 mg/kg, route intravenous. The note with it: in vivo, read-out: Vdss. In outline:
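Rat, single intravenous dose of 1 mg/kg. Steady-state volume of distribution comes from the plasma profile.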

Series [3] relates to Rattus norvegicus. The experiment in a line: Oral bioavailability in rat at 5 mg/kg. In kind it is ADME, organism-based. The note with it: in vivo. A digest of the protocol:
(§1)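 Rat PK. Oral dose 5 mg/kg given in 0.5% methylcellulose. Cmax and AUC are reported as free drug concentrations. Bioavailability is taken relative to a 1 mg/kg intravenous dose.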

Series [4] concerns Rattus norvegicus. The series is described as follows: AUC in rat at 5 mg/kg, po. Format: ADME, organism-based, Plasma. Set-up: dose 5 mg/kg, route oral. The note with it: in vivo. A digest of the protocol: as §1
Series [5] can be described thus: Cmax in rat at 5 mg/kg, po. Set-up: dose 5 mg/kg, route oral. The note with it: in vivo. Format: ADME, organism-based. A digest of the protocol:
as §1

A short description of series [6]: Half life in rat. Format: ADME, organism-based. The note with it: in vivo. A digest of the protocol: as §1
The nature of series [7]: Lipophilicity, log D of the compound. Format: physicochemical. The note with it: octanol/water.
A short description of series [8]: Metabolic stability in human liver microsomes assessed as compound remaining after 1 hr. Format: ADME, Microsome. The note with it: read-out: Stability. In outline:
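Human liver microsomes incubated with compound for 1 h. Read-out is percent of parent remaining.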

Each structure is given as a SMILES string.

For the compound `Nc1ncnc2c1C(=O)N(c1ccc(C3CCN(C(=O)[C@H]4CC[C@@H](O)CC4)CC3)cc1)CCO2`, the CLint scaled in series [1] was less than 8 mL/min/kg.
On the same count and under the same terms, in the case of `CC(C)[C@H](CO)NC(=O)C[C@H]1CC[C@H](c2ccc(N3CCOc4ncnc(N)c4C3=O)cc2)CC1` it was less than 8 mL/min/kg; in that of `Nc1ncnc2c1C(=O)N(c1ccc([C@H]3CC[C@H](CC(=O)N4CCCC4)CC3)cc1)CCO2`, 15 mL/min/kg; in that of `Nc1ncnc2c1C(=O)N(c1ccc([C@H]3CC[C@H](CC(=O)N4CC[C@@H](O)C4)CC3)cc1)CCO2`, less than 8 mL/min/kg.
As for `Nc1ncnc2c1C(=O)N(c1ccc([C@H]3CC[C@H](CC(=O)N4CCOCC4)CC3)cc1)CCO2`, the CLint scaled in series [1] was less than 8 mL/min/kg. Also, in series [2], the Vd worked out at 1.2 L/kg. Besides, the F in the series with Rattus norvegicus [3] is recorded as 77%. The compound also came in with an exposure (AUC) in the series on Rattus norvegicus [4] of 838 ng·h/mL. Also, the concentration in series [5] peaked (Cmax) at 425 ng/mL. This compound gave a half-life in series [6] of 2 h.
As for `CN1CCN(C(=O)C[C@H]2CC[C@H](c3ccc(N4CCOc5ncnc(N)c5C4=O)cc3)CC2)CC1=O`, the CLint scaled in series [1] amounted to 9 mL/min/kg.
As to `COC1CCN(C(=O)C[C@H]2CC[C@H](c3ccc(N4CCOc5ncnc(N)c5C4=O)cc3)CC2)CC1`, the CLint scaled in series [1] amounted to 107 mL/min/kg.
On to `Nc1ncnc2c1C(=O)N(c1ccc([C@H]3CC[C@H](CC(=O)N4CC(O)C4)CC3)cc1)CCO2`, for which, in series [1], the CLint scaled is less than 8 mL/min/kg.
Same read-out and setting: in the case of `CC(=O)N1CCC(c2ccc(N3CCOc4ncnc(N)c4C3=O)cc2)CC1` it was less than 8 mL/min/kg; in that of `CC(C)C(=O)N1CCC(c2ccc(N3CCOc4ncnc(N)c4C3=O)cc2)CC1`, 11 mL/min/kg; in that of `Nc1ncnc2c1C(=O)N(c1ccc(C3CCN(C(=O)C4CCCCC4)CC3)cc1)CCO2`, 41 mL/min/kg.
`Nc1ncnc2c1C(=O)N(c1ccc(C3CCN(C(=O)C4CCOCC4)CC3)cc1)CCO2`: the CLint scaled in series [1] was less than 8 mL/min/kg.
With `Nc1ncnc2c1C(=O)N(c1ccc(C3CCN(C(=O)c4cnon4)CC3)cc1)CCO2`, the CLint scaled in series [1] is less than 8 mL/min/kg.
Still for that read-out and setting: in the case of `Nc1ncnc2c1C(=O)N(c1ccc(C3CCN(C(=O)c4ccccc4)CC3)cc1)CCO2` it was less than 8 mL/min/kg.
Turning to `Nc1ncnc2c1C(=O)N(c1ccc(C3CCN(C(=O)c4ccno4)CC3)cc1)CCO2`, the CLint scaled in series [1] was found to be 13 mL/min/kg.
Same read-out and setting: in the case of `Nc1ncnc2c1C(=O)N(c1ccc(C3CCN(C(=O)c4ccon4)CC3)cc1)CCO2` it was 12 mL/min/kg.
Consider `N#CC[C@H]1CC[C@H](c2ccc(N3CCOc4ncnc(N)c4C3=O)cc2)CC1`, for which the CLint scaled in series [1] is less than 8 mL/min/kg. In series [2], the Vd worked out at 2 L/kg. For the same compound, in the series with Rattus norvegicus [3], the F was determined as 85%. This compound yielded an AUC in the series with Rattus norvegicus [4] of 801 ng·h/mL. This compound showed a Cmax in series [5] of 174 ng/mL. This compound gave a half-life in series [6] of 3.1 h.
With `CC(C)(O)C[C@H]1CC[C@H](c2ccc(N3CCOc4ncnc(N)c4C3=O)cc2)CC1`, in series [1], the CLint scaled was less than 8 mL/min/kg. In series [2], the Vd was determined as 1.3 L/kg. For the same compound, the F in the series with Rattus norvegicus [3] turned out to be 100%. Moreover, in the series with Rattus norvegicus [4], the AUC is 1260 ng·h/mL. The highest level in series [5] (Cmax) was 171 ng/mL. The half-life in series [6] was 2.6 h.
As for `CC(C)(N)C[C@H]1CC[C@H](c2ccc(N3CCOc4ncnc(N)c4C3=O)cc2)CC1`, in series [1], the CLint scaled came out at 12 mL/min/kg.
With `Cc1noc(C[C@H]2CC[C@H](c3ccc(N4CCOc5ncnc(N)c5C4=O)cc3)CC2)n1`, the CLint scaled in series [1] was less than 8 mL/min/kg. For the same compound, the Vd in series [2] was 1.2 L/kg. The same compound returned a logD in series [7] of 2.3. Further, in the series on Rattus norvegicus [3], the F came to 53%. Also, in the series on Rattus norvegicus [4], the AUC was 727 ng·h/mL. Besides, the highest level in series [5] (Cmax) was 118 ng/mL. The compound further gave a half-life in series [6] of 2.7 h.
With `Cc1nnc(C[C@H]2CC[C@H](c3ccc(N4CCOc5ncnc(N)c5C4=O)cc3)CC2)o1`, the CLint scaled in series [1] was less than 8 mL/min/kg.
With `Cc1nnc(C[C@H]2CC[C@H](c3ccc(N4CCOc5ncnc(N)c5C4=O)cc3)CC2)s1`, the CLint scaled in series [1] is less than 8 mL/min/kg.
`Cc1nnc(C[C@H]2CC[C@H](c3ccc(N4CCOc5ncnc(N)c5C4=O)cc3)CC2)[nH]1`: the CLint scaled in series [1] was less than 8 mL/min/kg.
As to `Cc1nnc(C[C@H]2CC[C@H](c3ccc(N4CCOc5ncnc(N)c5C4=O)cc3)CC2)n1C`, in series [1], the CLint scaled is less than 8 mL/min/kg.
Take `Cc1noc(CC[C@H]2CC[C@H](c3ccc(N4CCOc5ncnc(N)c5C4=O)cc3)CC2)n1`: the CLint scaled in series [1] came to 82 mL/min/kg.
`Nc1ncnc2c1CN(c1ccc([C@H]3CC[C@H](CCO)CC3)cc1)CCO2`: the CLint scaled in series [1] worked out at 11 mL/min/kg.
On to `Cc1nc(N)c2c(n1)OCCN(c1ccc([C@H]3CC[C@H](CC(=O)O)CC3)cc1)C2=O`, for which the CLint scaled in series [1] is less than 8 mL/min/kg.
The same measure, in the same setting: in the case of `Nc1ccnc2c1C(=O)N(c1ccc([C@H]3CC[C@H](CC(=O)O)CC3)cc1)CCO2` it was 8.4 mL/min/kg.
Still for that read-out and setting: in the case of `Nc1ncnc2c1C(=O)N(c1ccc([C@H]3CC[C@H](CCC(=O)O)CC3)cc1)CCO2` it was less than 8 mL/min/kg; in that of `CN(CC(=O)O)C(=O)C[C@H]1CC[C@H](c2ccc(N3CCOc4ncnc(N)c4C3=O)cc2)CC1`, less than 8 mL/min/kg.
On the same count and under the same terms, in the case of `Nc1ncnc2c1C(=O)N(c1ccc([C@H]3CC[C@H](Cc4nnn[nH]4)CC3)cc1)CCO2` it was less than 8 mL/min/kg.
In the case of `NC(=O)C[C@H]1CC[C@H](c2ccc(N3CCOc4ncnc(N)c4C3=O)cc2)CC1`, the CLint scaled in series [1] is less than 8 mL/min/kg. Further, in series [2], the Vd was determined as 1.6 L/kg. The compound also gave a F in the series with Rattus norvegicus [3] of 88%. Moreover, the AUC in the series on Rattus norvegicus [4] turned out to be 810 ng·h/mL. For the same compound, in series [5], the highest level (Cmax) was 273 ng/mL. Further, the half-life in series [6] is 4.3 h.
`CCNC(=O)C[C@H]1CC[C@H](c2ccc(N3CCOc4ncnc(N)c4C3=O)cc2)CC1`: the CLint scaled in series [1] was less than 8 mL/min/kg.
Same read-out and setting: in the case of `Nc1ncnc2c1C(=O)N(c1ccc([C@H]3CC[C@H](CC(=O)NC4CCCC4)CC3)cc1)CCO2` it was 39 mL/min/kg.
Take `Nc1ncnc2c1C(=O)N(c1ccc([C@H]3CC[C@H](CC(=O)O)CC3)cc1)CCO2` [PF-04620110]: the CLint scaled in series [1] is less than 8 mL/min/kg. In series [2], the Vd was determined as 1.8 L/kg. Moreover, in series [8], the remaining at 1 h came out at 93%. This compound displayed an AUC in the series with Rattus norvegicus [4] of 565 ng·h/mL. This compound registered a Cmax in series [5] of 225 ng/mL. In series [6], this compound showed a half-life of 7.3 h.
